Calls of active or inactive are those of the source. No cut-off for these calls is given here.
Columns and labels:
[1] = Displacement of […] from 5-hydroxytryptamine 1 receptor of rat cortex
[2] = molecular target: Serotonin 2 (5-HT2) receptor (Rattus norvegicus, UniProt P30994+P08909+P14842); assay: Displacement of [3H]ketanserin from 5-hydroxytryptamine 2 receptor of rat cortex
Method in brief: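 Rat tissue homogenate (4 mg wet weight per assay) in 50 mM Tris, 5 mM MgCl2, 0.5 mM EDTA, pH 7.4 at 37 °C, competed against 0.4 nM [3H]ketanserin. Bound ligand was collected on glass fiber filters and counted by liquid scintillation. Assays were run in triplicate. IC50 came from a 23-point curve by nonlinear least-squares fitting, and Ki = IC50/(1 + [D]/KD).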

Rattus norvegicus [3] = assay: Stimulus generalization in DOM-trained rats at dosage 12 mg/kg. Number of animals responding/number of animals are 4/4; assay type: functional
Rattus norvegicus [4] = assay: Stimulus generalization in DOM-trained rats at dosage 13.5 mg/kg. Number of animals responding/number of animals are 3/4; assay type: functional
Rattus norvegicus [5] = assay: Stimulus generalization in DOM-trained rats at dosage 14.0 mg/kg. Number of animals responding/number of animals are 1/5; D=Disruption of behavior; assay type: functional, organism-based; set-up: dose 14 mg/kg
Rattus norvegicus [6] = assay: Stimulus generalization in DOM-trained rats at dosage 15 mg/kg. Number of animals responding/number of animals are 1/4; D=Disruption of behavior; assay type: functional, organism-based; set-up: dose 15 mg/kg
Rattus norvegicus [7] = assay: Stimulus generalization in DOM-trained rats at dosage 18 mg/kg. Number of animals responding/number of animals are 0/4; D=Disruption of behavior; assay type: functional, organism-based; set-up: dose 18 mg/kg
Rattus norvegicus [8] = assay: Stimulus generalization in TFMPP-trained rats at dosage 1.2 mg/kg. Number of animals responding/number of animals are 4/4; assay type: functional
Rattus norvegicus [9] = assay: Stimulus generalization in TFMPP-trained rats at dosage 10 mg/kg. Number of animals responding/number of animals are 3/3; assay type: functional
Rattus norvegicus [10] = assay: Stimulus generalization in TFMPP-trained rats at dosage 15 mg/kg. Number of animals responding/number of animals are 3/3; assay type: functional
Rattus norvegicus [11] = assay: Stimulus generalization in TFMPP-trained rats at dosage 3.0 mg/kg. Number of animals responding/number of animals are 4/4; assay type: functional
Rattus norvegicus [12] = assay: Stimulus generalization in TFMPP-trained rats at dosage 6.0 mg/kg. Number of animals responding/number of animals are 4/4; assay type: functional
Rattus norvegicus [13] = assay: Stimulus generalization in DOM-trained rats at dosage 6.0 mg/kg. Number of animals responding/number of animals are 5/5; assay type: functional
Rattus norvegicus [14] = assay: Compound was evaluated for ED50 in DOM-trained rats at dosage 9.0 mg/kg. Number of animals responding/number of animals are 3/3; assay type: functional
Rattus norvegicus [15] = assay: Stimulus generalization in DOM-trained rats at dosage 1.0 mg/kg. Number of animals responding/number of animals are 3/3; assay type: functional
Rattus norvegicus [16] = assay: Stimulus generalization in DOM-trained rats at dosage 3.0 mg/kg. Number of animals responding/number of animals are 3/3; assay type: functional
Rattus norvegicus [17] = assay: Stimulus generalization in DOM-trained rats at dosage 5.0 mg/kg. Number of animals responding/number of animals are 3/3; assay type: functional
Rattus norvegicus [18] = assay: Stimulus generalization in DOM-trained rats at dosage 8.0 mg/kg. Number of animals responding/number of animals are 3/3; assay type: functional
Rattus norvegicus [19] = assay: Stimulus generalization in DOM-trained rats at dosage 9.0 mg/kg. Number of animals responding/number of animals are 3/3; assay type: functional
Rattus norvegicus [20] = assay: Stimulus generalization in TFMPP-trained rats at dosage 10 mg/kg. Number of animals responding/number of animals are 5/5; assay type: functional
Rattus norvegicus [21] = assay: Stimulus generalization in TFMPP-trained rats at dosage 2.0 mg/kg. Number of animals responding/number of animals are 4/4; assay type: functional
Rattus norvegicus [22] = assay: Stimulus generalization in TFMPP-trained rats at dosage 5.0 mg/kg. Number of animals responding/number of animals are 4/4; assay type: functional
Rattus norvegicus [23] = assay: Stimulus generalization in TFMPP-trained rats at dosage 0.3 mg/kg. Number of animals responding/number of animals are 3/3; assay type: functional
Rattus norvegicus [24] = assay: Compound was evaluated for Effective Dose DOM-trained rats at dosage 12.0 mg/kg. Number of animals responding/number of animals are 5/5; assay type: functional
Rattus norvegicus [25] = assay: Stimulus generalization in DOM-trained rats at dosage 12.0 mg/kg. Number of animals responding/number of animals are 5/5; assay type: functional
Rattus norvegicus [26] = assay: Stimulus generalization in DOM-trained rats at dosage 4.0 mg/kg. Number of animals responding/number of animals are 5/5; assay type: functional
Rattus norvegicus [27] = assay: Stimulus generalization in DOM-trained rats at dosage 6.0 mg/kg. Number of animals responding/number of animals are 4/4; assay type: functional
Rattus norvegicus [28] = assay: Stimulus generalization in TFMPP-trained rats at dosage 1.5 mg/kg. Number of animals responding/number of animals are 3/3; assay type: functional
Rattus norvegicus [29] = assay: Stimulus generalization in TFMPP-trained rats at dosage 12.0 mg/kg. Number of animals responding/number of animals are 2/3; assay type: functional
Rattus norvegicus [30] = assay: Stimulus generalization in TFMPP-trained rats at dosage 12.5 mg/kg. Number of animals responding/number of animals are 0/3; Disruption of Behavior; assay type: functional, organism-based; set-up: dose 12.5 mg/kg
Rattus norvegicus [31] = assay: Stimulus generalization in TFMPP-trained rats at dosage 5.0 mg/kg. Number of animals responding/number of animals are 3/3; assay type: functional
Rattus norvegicus [32] = assay: Stimulus generalization in TFMPP-trained rats at dosage 8.0 mg/kg. Number of animals responding/number of animals are 3/3; assay type: functional
Rattus norvegicus [33] = assay: Stimulus generalization in DOM-trained rats at dosage 8.0 mg/kg. Number of animals responding/number of animals are 5/5; assay type: functional
Rattus norvegicus [34] = assay: Stimulus generalization in DOM-trained rats at dosage 0.1 mg/kg. Number of animals responding/number of animals are 3/3; assay type: functional
Rattus norvegicus [35] = assay: Stimulus generalization in DOM-trained rats at dosage 0.5 mg/kg. Number of animals responding/number of animals are 2/3; assay type: functional
Rattus norvegicus [36] = assay: Stimulus generalization in TFMPP-trained rats at dosage 1.0 mg/kg. Number of animals responding/number of animals are 5/5; assay type: functional
Rattus norvegicus [37] = assay: Stimulus generalization in TFMPP-trained rats at dosage 1.2 mg/kg. Number of animals responding/number of animals are 5/5; assay type: functional
Rattus norvegicus [38] = assay: Stimulus generalization in TFMPP-trained rats at dosage 0.1 mg/kg. Number of animals responding/number of animals are 4/5; assay type: functional
Rattus norvegicus [39] = assay: Stimulus generalization in TFMPP-trained rats at dosage 0.4 mg/kg. Number of animals responding/number of animals are 3/4; assay type: functional
Rattus norvegicus [40] = assay: Stimulus generalization in TFMPP-trained rats at dosage 0.05 mg/kg. Number of animals responding/number of animals are 4/4; assay type: functional
Rattus norvegicus [41] = assay: Stimulus generalization in DOM-trained rats at dosage 1.0 mg/kg. Number of animals responding/number of animals are 0/3; D=Disruption of behavior; assay type: functional, organism-based; set-up: dose 1 mg/kg
Rattus norvegicus [42] = assay: Compound was evaluated for ED50 in TFMPP-trained rats at dosage 0.50 mg/kg. Number of animals responding/number of animals are 4/4; assay type: functional
Rattus norvegicus [43] = assay: Stimulus generalization in TFMPP-trained rats at dosage 0.50 mg/kg. Number of animals responding/number of animals are 5/5; assay type: functional; conditions: dose 0.5 mg/kg
Rattus norvegicus [44] = assay: Stimulus generalization in TFMPP-trained rats at dosage 0.20 mg/kg. Number of animals responding/number of animals are 4/4; assay type: functional; conditions: dose 0.2 mg/kg
Rattus norvegicus [45] = assay: Stimulus generalization in TFMPP-trained rats at dosage 0.30 mg/kg. Number of animals responding/number of animals are 4/4; assay type: functional; conditions: dose 0.3 mg/kg
Rattus norvegicus [46] = assay: Stimulus generalization in TFMPP-trained rats at dosage 0.35 mg/kg. Number of animals responding/number of animals are 4/4; assay type: functional
Rattus norvegicus [47] = assay: Stimulus generalization in TFMPP-trained rats at dosage 0.15 mg/kg. Number of animals responding/number of animals are 3/3; assay type: functional
Rattus norvegicus [48] = assay: Stimulus generalization in TFMPP-trained rats at dosage 0.1 mg/kg. Number of animals responding/number of animals are 4/4; assay type: functional

SMILES: COc1ccc(OC)c(N2CCNCC2)c1
- Ki [1]: 1.03 µM
- Ki [2]: 8.43 µM
- Response (Rattus norvegicus [3]): 28%
- Response (Rattus norvegicus [4]): 22%
- Response (Rattus norvegicus [5]): inactive
- Response (Rattus norvegicus [6]): inactive
- Response (Rattus norvegicus [7]): inactive
- Response (Rattus norvegicus [8]): 14%
- Response (Rattus norvegicus [9]): 19%
- Response (Rattus norvegicus [10]): 14%
- Response (Rattus norvegicus [11]): 6%
- Response (Rattus norvegicus [12]): 14%
- Response (Rattus norvegicus [13]): 10%

SMILES: COc1cc(N2CCNCC2)c(OC)cc1Br
- Ki [1]: 0.82 µM
- Ki [2]: 2.43 µM
- ED50 (Rattus norvegicus [14]): 4.08 mg/kg
- Response (Rattus norvegicus [15]): 19%
- Response (Rattus norvegicus [16]): 31%
- Response (Rattus norvegicus [17]): 46%
- Response (Rattus norvegicus [18]): 72%
- Response (Rattus norvegicus [19]): 81%

SMILES: Oc1ccccc1N1CCNCC1
- Ki [1]: 0.15 µM
- Ki [2]: 17.2 µM
- Response (Rattus norvegicus [20]): 24%
- Response (Rattus norvegicus [21]): 12%
- Response (Rattus norvegicus [22]): 22%
- Response (Rattus norvegicus [23]): 17%

SMILES: COc1cc(N2CCNCC2)c(OC)cc1C
- Ki [1]: 0.68 µM
- Ki [2]: 4.71 µM
- ED50 (Rattus norvegicus [24]): 6.23 mg/kg
- Response (Rattus norvegicus [25]): 83%
- Response (Rattus norvegicus [26]): 21%
- Response (Rattus norvegicus [27]): 53%
- Response (Rattus norvegicus [28]): 11%
- Response (Rattus norvegicus [29]): 30%
- Response (Rattus norvegicus [30]): Disrupted behaviour
- Response (Rattus norvegicus [31]): 11%
- Response (Rattus norvegicus [32]): 7%
- Response (Rattus norvegicus [33]): 68%

SMILES: COc1ccc(OC)c(C(=O)N2CCNCC2)c1
- Ki [1]: > 100 µM
- Ki [2]: > 100 µM

SMILES: Cc1cccc(C(=O)N2CCNCC2)c1
- Ki [1]: 20.7 µM
- Ki [2]: 49 µM

SMILES: COc1ccc(N)c(C(=O)CCN)c1
- Ki [1]: 0.345 µM
- Ki [2]: 8.48 µM

SMILES: O=C(c1cccc(Cl)c1)N1CCNCC1
- Ki [1]: 17.1 µM
- Ki [2]: 55.6 µM

SMILES: COc1ccccc1N1CCNCC1
- Ki [1]: 0.035 µM
- Ki [2]: 3.5 µM
- Response (Rattus norvegicus [34]): 12%
- Response (Rattus norvegicus [35]): 20%
- Response (Rattus norvegicus [36]): 81%
- Response (Rattus norvegicus [37]): 94%
- Response (Rattus norvegicus [38]): 33%
- Response (Rattus norvegicus [39]): 63%
- Response (Rattus norvegicus [40]): 23%
- Response (Rattus norvegicus [41]): inactive

SMILES: FC(F)(F)c1cccc(N2CCNCC2)c1
- Ki [1]: 0.02 µM
- Ki [2]: 0.16 µM
- ED50 (Rattus norvegicus [42]): 0.17 mg/kg
- Response (Rattus norvegicus [43]): 93%
- Response (Rattus norvegicus [44]): 51%
- Response (Rattus norvegicus [45]): 70%
- Response (Rattus norvegicus [46]): 90%
- Response (Rattus norvegicus [40]): 25%
- Response (Rattus norvegicus [47]): 42%
- Response (Rattus norvegicus [48]): 8%
